Active and inactive are the calls of the source. No cut-off for these calls is given here.
Assays:
P2Y purinoceptor 2 [1] = target: T1, P2Y purinoceptor 2 (Homo sapiens, UniProt P41231); experiment: Agonist activity at human P2Y2 receptor expressed in human 1321N1 cells assessed as stimulation of [3H]inositol phosphate accumulation by liquid scintillation counting; type: functional, cell-based
Method in brief: (§1)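 Stable 1321N1 lines made by retroviral expression of each human receptor (parent cells lack P2YRs), seeded at 20000 cells/well two days ahead. Labelled 16 h with 1.0 μCi [3H]myo-inositol in serum-free, inositol-free DMEM. Agonist given in 100 mM Hepes pH 7.3/HBSS with 50 mM LiCl for 30 min at 37 °C. Stopped with ice-cold 50 mM formic acid, then neutralised. Total inositol phosphates taken off Dowex AG1-X8 and counted by scintillation.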

P2Y purinoceptor 4 [2] = target: T2, P2Y purinoceptor 4 (Homo sapiens, UniProt P51582); experiment: Agonist activity at human P2Y4 receptor expressed in human 1321N1 cells assessed as stimulation of [3H]inositol phosphate accumulation by liquid scintillation counting; type: functional, cell-based; method in brief: as §1
P2Y purinoceptor 6 [3] = target: T3, P2Y purinoceptor 6 (Homo sapiens, UniProt Q15077); experiment: Agonist activity at human P2Y6 receptor expressed in human 1321N1 cells assessed as stimulation of [3H]inositol phosphate accumulation by liquid scintillation counting; type: functional, cell-based; method in brief: as §1
P2Y purinoceptor 2 [4] = target: T1, P2Y purinoceptor 2; experiment: Agonist activity at human P2Y2 receptor expressed in human 1321N1 cells by functional assay; type: cell-based; method in brief: as §1
P2Y purinoceptor 4 [5] = target: T2, P2Y purinoceptor 4; experiment: Agonist activity at human P2Y4 receptor expressed in human 1321N1 cells by functional assay; type: cell-based; method in brief: as §1
P2Y purinoceptor 6 [6] = target: T3, P2Y purinoceptor 6; experiment: Agonist activity at human P2Y6 receptor expressed in human 1321N1 cells by functional assay; type: cell-based; method in brief: as §1
P2Y purinoceptor 6 [7] = target: T3, P2Y purinoceptor 6; experiment: Binding affinity to human P2Y6 receptor expressed in human 1321N1 cells assessed as fluorescence intensity at 100 nM for 30 mins by flow cytometry (FCM) binding assay in presence of 100 uM ecto-nucleotidase inhibitor alpha, beta-methylene-adenosine 5'-diphosphate; type: cell-based
Method in brief: (§2)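 P2Y6R-1321N1 cells grown in DMEM with 5% FBS, used at 80% confluence. Preincubated 30 min with 100 μM α,β-methylene-ADP plus 10 μM competing ligand, then 100 nM fluorescent ligand for 20–30 min. Cells washed three times in ice-cold DPBS, detached with 0.2% EDTA and analysed by flow cytometry (FL-4 channel, 10,000 events). MFI corrected for autofluorescence and expressed relative to ligand alone (100%); n = 4, mean ± SEM.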

P2Y purinoceptor 6 [8] = target: T3, P2Y purinoceptor 6; experiment: Binding affinity to human P2Y6 receptor expressed in human 1321N1 cells assessed as fluorescence intensity at 100 nM for 30 mins by flow cytometry (FCM) binding assay in presence of 10 uM MRS2179 P2Y1R-selective antagonist; type: cell-based; method in brief: as §2
P2Y purinoceptor 6 [9] = target: T3, P2Y purinoceptor 6; experiment: Binding affinity to human P2Y6 receptor expressed in human 1321N1 cells assessed as fluorescence intensity at 100 nM for 30 mins by flow cytometry (FCM) binding assay in presence of 10 uM MRS2578 noncompetitive antagonist; type: cell-based; method in brief: as §2
P2Y purinoceptor 6 [10] = target: T3, P2Y purinoceptor 6; experiment: Binding affinity to human P2Y6 receptor expressed in human 1321N1 cells assessed as fluorescence intensity at 100 nM for 30 mins by flow cytometry (FCM) binding assay in presence of 10 uM suramin competitive antagonist; type: cell-based; method in brief: as §2
P2Y purinoceptor 6 [11] = target: T3, P2Y purinoceptor 6; experiment: Binding affinity to human P2Y6 receptor expressed in human 1321N1 cells assessed as fluorescence intensity at 100 nM for 30 mins by flow cytometry (FCM) binding assay in presence of 10 uM P1-(uridine 5'-)-P4-(N4-methoxycytidine5'-)[…] selective dinucleotide agonist; type: cell-based; method in brief: as §2
P2Y purinoceptor 6 [12] = target: T3, P2Y purinoceptor 6; experiment: Binding affinity to human P2Y6 receptor expressed in human 1321N1 cells assessed as fluorescence intensity at 1 uM for 30 mins by fluorescence microscopy in presence of 10 uM MRS2578 noncompetitive antagonist; type: cell-based
Method in brief: (§3)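 P2Y6R-1321N1 cells on glass coverslips at 80% confluence, given fresh medium and, where stated, 10 μM noncompetitive antagonist MRS2578 for 30 min at 37 °C. Fluorescent ligand then added to 1 μM final for 30 min at 37 °C. Cells washed with ice-cold PBS, mounted and imaged by fluorescence microscopy.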

P2Y purinoceptor 6 [13] = target: T3, P2Y purinoceptor 6; experiment: Binding affinity to human P2Y6 receptor expressed in human 1321N1 cells assessed as fluorescence intensity at 1 uM for 30 mins by fluorescence microscopy; type: cell-based; method in brief: as §3

T2 sequence (P51582 whole entry): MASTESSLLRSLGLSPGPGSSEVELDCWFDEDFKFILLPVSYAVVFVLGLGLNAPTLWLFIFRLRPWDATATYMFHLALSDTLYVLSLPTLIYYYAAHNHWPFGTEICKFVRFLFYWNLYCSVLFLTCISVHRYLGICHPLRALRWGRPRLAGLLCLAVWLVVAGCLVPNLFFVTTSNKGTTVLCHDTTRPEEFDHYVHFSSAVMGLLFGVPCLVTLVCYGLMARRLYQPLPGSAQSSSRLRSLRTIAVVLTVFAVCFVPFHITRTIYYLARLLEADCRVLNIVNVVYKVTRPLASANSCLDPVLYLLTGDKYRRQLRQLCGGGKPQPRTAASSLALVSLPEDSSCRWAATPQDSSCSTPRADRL
T3 sequence (Q15077 whole entry): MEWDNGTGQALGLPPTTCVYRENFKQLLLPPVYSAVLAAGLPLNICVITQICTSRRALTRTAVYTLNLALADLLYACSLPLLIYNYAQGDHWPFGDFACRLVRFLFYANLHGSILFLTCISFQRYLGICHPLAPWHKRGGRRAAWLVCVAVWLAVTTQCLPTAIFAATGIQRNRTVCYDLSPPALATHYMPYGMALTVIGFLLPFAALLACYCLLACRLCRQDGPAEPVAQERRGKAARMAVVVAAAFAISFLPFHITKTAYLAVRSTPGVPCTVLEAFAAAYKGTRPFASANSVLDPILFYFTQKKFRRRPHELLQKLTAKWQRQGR
T1 sequence (P41231 whole entry): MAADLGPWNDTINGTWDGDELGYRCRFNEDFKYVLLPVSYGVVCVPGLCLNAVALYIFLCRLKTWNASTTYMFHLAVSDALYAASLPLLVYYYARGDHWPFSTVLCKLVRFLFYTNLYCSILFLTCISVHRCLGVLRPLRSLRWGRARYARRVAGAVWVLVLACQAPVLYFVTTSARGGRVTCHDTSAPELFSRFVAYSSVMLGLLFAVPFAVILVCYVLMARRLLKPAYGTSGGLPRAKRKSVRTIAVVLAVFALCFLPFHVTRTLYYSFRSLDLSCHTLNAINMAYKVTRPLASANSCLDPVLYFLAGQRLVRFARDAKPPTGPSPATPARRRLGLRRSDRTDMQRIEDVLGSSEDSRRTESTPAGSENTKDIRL

Compound	EC50 (P2Y purinoceptor 2 [1])	EC50 (P2Y purinoceptor 4 [2])	EC50 (P2Y purinoceptor 6 [3])	other results
O=c1[nH]/c(=N\OCCCc2ccccc2)ccn1[C@@H]1O[C@H](COP(=O)(O)OP(=O)(O)OP(=O)(O)OP(=O)(O)OC[C@H]2O[C@@H](n3cc/c(=N/OCCCc4ccccc4)[nH]c3=O)[C@H](O)[C@@H]2O)[C@@H](O)[C@H]1O				EC50 (P2Y purinoceptor 2 [4]): > 10000 nM; EC50 (P2Y purinoceptor 4 [5]): 1330 nM; EC50 (P2Y purinoceptor 6 [6]): > 10000 nM
O=c1[nH]/c(=N\OCCCc2cccc(I)c2)ccn1[C@@H]1O[C@H](COP(=O)(O)OP(=O)(O)OP(=O)(O)O)[C@@H](O)[C@H]1O	325 nM	114 nM	299 nM	
O=c1[nH]/c(=N\OCCCc2ccncc2)ccn1[C@@H]1O[C@H](COP(=O)(O)OP(=O)(O)OP(=O)(O)O)[C@@H](O)[C@H]1O	285 nM	250 nM	4280 nM	
N=c1ccc2c(-c3ccc(C(=O)NCCCCCCn4cc(CCNC(=O)COc5ccc(CCCO/N=c6/ccn([C@@H]7O[C@H](COP(=O)(O)OP(=O)(O)OP(=O)(O)O)[C@@H](O)[C@H]7O)c(=O)[nH]6)cc5)nn4)cc3C(=O)O)c3ccc(N)c(S(=O)(=O)O)c3oc-2c1S(=O)(=O)O	577 nM	200 nM	334 nM	
O=c1[nH]/c(=N\OCCCc2cccc([N+](=O)[O-])c2)ccn1[C@@H]1O[C@H](COP(=O)(O)OP(=O)(O)OP(=O)(O)O)[C@@H](O)[C@H]1O	457 nM	95 nM	9700 nM	
O=c1[nH]/c(=N\OCCOc2ccccc2)ccn1[C@@H]1O[C@H](COP(=O)(O)OP(=O)(O)OP(=O)(O)O)[C@@H](O)[C@H]1O	3400 nM	430 nM	1780 nM	
O=c1[nH]/c(=N\OCCCc2cccc(F)c2)ccn1[C@@H]1O[C@H](COP(=O)(O)OP(=O)(O)OP(=O)(O)O)[C@@H](O)[C@H]1O	190 nM	100 nM	539 nM	
O=c1[nH]/c(=N\OCCCc2ccsc2)ccn1[C@@H]1O[C@H](COP(=O)(O)OP(=O)(O)OP(=O)(O)O)[C@@H](O)[C@H]1O	103 nM	20 nM	164 nM	
O=c1[nH]/c(=N\OCCCc2ccc(Br)cc2)ccn1[C@@H]1O[C@H](COP(=O)(O)OP(=O)(O)OP(=O)(O)O)[C@@H](O)[C@H]1O	350 nM	141 nM	225 nM	
O=C(CCCCCNC(=O)COc1ccc(/C=C/c2ccc3n2[B-](F)(F)[N+]2=C(c4cccs4)C=CC2=C3)cc1)NCCCn1cc(CCNC(=O)COc2ccc(CCCO/N=c3/ccn([C@@H]4O[C@H](COP(=O)(O)OP(=O)(O)OP(=O)(O)O)[C@@H](O)[C@H]4O)c(=O)[nH]3)cc2)nn1	66 nM	70 nM	23 nM	Activity (P2Y purinoceptor 6 [7]): Active; Activity (P2Y purinoceptor 6 [8]): Active; Activity (P2Y purinoceptor 6 [9]): inactive; Activity (P2Y purinoceptor 6 [10]): inactive; Activity (P2Y purinoceptor 6 [11]): inactive; Activity (P2Y purinoceptor 6 [12]): Active; Activity (P2Y purinoceptor 6 [13]): Active
O=c1[nH]/c(=N\OCCCCc2ccccc2)ccn1[C@@H]1O[C@H](COP(=O)(O)OP(=O)(O)OP(=O)(O)O)[C@@H](O)[C@H]1O	214 nM	54 nM	251 nM	
O=c1ccn([C@@H]2O[C@H](COP(=O)(O)OP(=O)(O)OP(=O)(O)OP(=O)(O)OC[C@H]3O[C@@H](n4cc/c(=N/OCCCc5ccccc5)[nH]c4=O)[C@H](O)[C@@H]3O)[C@@H](O)[C@H]2O)c(=O)[nH]1				EC50 (P2Y purinoceptor 2 [4]): 389 nM; EC50 (P2Y purinoceptor 4 [5]): 93 nM; EC50 (P2Y purinoceptor 6 [6]): 332 nM
C#CCCCO/N=c1/ccn([C@@H]2O[C@H](COP(=O)(O)OP(=O)(O)OP(=O)(O)O)[C@@H](O)[C@H]2O)c(=O)[nH]1	168 nM	410 nM	3000 nM	

Continued by falling EC50 (P2Y purinoceptor 2 [1]), values first:

EC50 (P2Y purinoceptor 2 [1])	EC50 (P2Y purinoceptor 4 [2])	EC50 (P2Y purinoceptor 6 [3])	Compound	other results
934 nM	47 nM	177 nM	N#CC(CCO/N=c1/ccn([C@@H]2O[C@H](COP(=O)(O)OP(=O)(O)OP(=O)(O)O)[C@@H](O)[C@H]2O)c(=O)[nH]1)(c1ccccc1)c1ccccc1	
547 nM	105 nM	1210 nM	O=c1[nH]/c(=N\OCCCc2ccc(F)cc2)ccn1[C@@H]1O[C@H](COP(=O)(O)OP(=O)(O)OP(=O)(O)O)[C@@H](O)[C@H]1O	
458 nM	84 nM	1330 nM	O=c1[nH]/c(=N\OCCCc2ccc([N+](=O)[O-])cc2)ccn1[C@@H]1O[C@H](COP(=O)(O)OP(=O)(O)OP(=O)(O)O)[C@@H](O)[C@H]1O	
327 nM	300 nM	2950 nM	O=c1[nH]/c(=N\OCCCc2cccnc2)ccn1[C@@H]1O[C@H](COP(=O)(O)OP(=O)(O)OP(=O)(O)O)[C@@H](O)[C@H]1O	
299 nM	470 nM	697 nM	O=C(O)CCCO/N=c1/ccn([C@@H]2O[C@H](COP(=O)(O)OP(=O)(O)OP(=O)(O)O)[C@@H](O)[C@H]2O)c(=O)[nH]1	
187 nM	91 nM	90 nM	O=c1[nH]/c(=N\OCCCc2ccc(I)cc2)ccn1[C@@H]1O[C@H](COP(=O)(O)OP(=O)(O)OP(=O)(O)O)[C@@H](O)[C@H]1O	
139 nM	128 nM	90 nM	O=c1[nH]/c(=N\OCCCc2ccc3ccccc3c2)ccn1[C@@H]1O[C@H](COP(=O)(O)OP(=O)(O)OP(=O)(O)O)[C@@H](O)[C@H]1O	
109 nM	40 nM	183 nM	C#CCCNC(=O)COc1ccc(CCCO/N=c2/ccn([C@@H]3O[C@H](COP(=O)(O)OP(=O)(O)OP(=O)(O)O)[C@@H](O)[C@H]3O)c(=O)[nH]2)cc1	
47 nM	23 nM	277 nM	COc1ccc(CCCO/N=c2/ccn([C@@H]3O[C@H](COP(=O)(O)OP(=O)(O)OP(=O)(O)O)[C@@H](O)[C@H]3O)c(=O)[nH]2)cc1	

Reference: ChEMBL document CHEMBL3259562, “4-Alkyloxyimino derivatives of uridine-5'-triphosphate: distal modification of potent agonists as a strategy for molecular probes of P2Y2, P2Y4, and P2Y6 receptors” (J Med Chem, 2014)
